ChEMBL document CHEMBL1124761, “Polyamine analogues with antitumor activity” (J Med Chem, 1990)
Active and inactive are the calls of the source. The rule behind the calls is not given here.

Legend:
[1] = tested on: L1210; experiment: Tested for the T/C (survival time treated/survival time control x 100) after intraperitoneal administration of 50 mg/Kg in 10 E 5 L1210 cells on day 0; not active; format: functional; details: Mus musculus
[2] = tested on: L1210; experiment: Effect of 25 mg/kg spermidine coadministered with 25 mg/kg compound on the tumor cell concentration (L1210) of compound; format: functional, Mus musculus
In short: (§1)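 BDF1 male mice bearing ip L1210 cells. Starting day 4, ip dosing with analogue, alone or with putrescine or spermidine, at the doses indicated. Killed 4 h after the final dose; tumour cells recovered by peritoneal lavage. Drug and polyamines quantified by HPLC, pmol/10^6 cells, mean of three determinations.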

[3] = tested on: L1210; experiment: Effect of 25 mg/kg spermidine coadministered with 25 mg/kg compound on the tumor cell concentration (L1210) of putrescine; format: functional, Mus musculus; in short: as §1
[4] = tested on: L1210; experiment: Effect of 25 mg/kg spermidine coadministered with 25 mg/kg compound on the tumor cell concentration (L1210) of spermidine; format: functional, Mus musculus; in short: as §1
[5] = tested on: L1210; experiment: Effect of 25 mg/kg spermidine coadministered with 25 mg/kg compound on the tumor cell concentration (L1210) of spermine; format: functional, Mus musculus; in short: as §1
[6] = tested on: L1210; experiment: Effect of 25 mg/kg putrescine coadministered with 25 mg/kg compound on the tumor cell concentration (L1210) of compound; format: functional, Mus musculus; in short: as §1
[7] = tested on: L1210; experiment: Effect of 25 mg/kg putrescine coadministered with 25 mg/kg compound on the tumor cell concentration (L1210) of putrescine; format: functional, Mus musculus; in short: as §1
[8] = tested on: L1210; experiment: Effect of 25 mg/kg putrescine coadministered with 25 mg/kg compound on the tumor cell concentration (L1210) of spermidine; format: functional, Mus musculus; in short: as §1
[9] = tested on: L1210; experiment: Effect of 25 mg/kg putrescine coadministered with 25 mg/kg compound on the tumor cell concentration (L1210) of spermine; format: functional, Mus musculus; in short: as §1
[10] = Tested for in vitro half life period against polyamine oxidase after intraperitoneal administration; format: ADME; details: ip
[11] = target: Peroxisomal N(1)-acetyl-spermine/spermidine oxidase (Mus musculus) (UniProt Q8C0L6); experiment: Tested for the in vivo inhibitory activity against polyamine oxidase in mice at a dose of 1 mg/kg; format: functional, organism-based; parameters: dose 1 mg/kg
Chain of Peroxisomal N(1)-acetyl-spermine/spermidine oxidase (Mus musculus) (Q8C0L6 whole entry): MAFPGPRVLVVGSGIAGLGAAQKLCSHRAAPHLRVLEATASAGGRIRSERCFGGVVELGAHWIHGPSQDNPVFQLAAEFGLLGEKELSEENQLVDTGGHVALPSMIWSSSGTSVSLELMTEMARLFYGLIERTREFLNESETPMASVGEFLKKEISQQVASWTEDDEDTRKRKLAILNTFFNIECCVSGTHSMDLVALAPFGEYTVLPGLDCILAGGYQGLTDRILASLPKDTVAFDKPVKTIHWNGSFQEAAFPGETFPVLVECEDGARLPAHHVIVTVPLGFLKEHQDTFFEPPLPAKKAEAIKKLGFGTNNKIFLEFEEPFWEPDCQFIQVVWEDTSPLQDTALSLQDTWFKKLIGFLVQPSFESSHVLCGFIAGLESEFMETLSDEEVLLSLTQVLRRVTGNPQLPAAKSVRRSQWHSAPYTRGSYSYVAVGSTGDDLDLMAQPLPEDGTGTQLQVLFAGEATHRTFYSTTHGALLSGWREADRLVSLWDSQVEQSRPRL
In short: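 Mice received drug ip 24 h before sacrifice. Liver homogenised and polyamine oxidase activity assayed. Protein by Bradford method with BSA standard.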

[12] = tested on: L1210; experiment: Tested for the T/C (survival time treated /survival time control x 100) after intraperitoneal administration of 25 mg/kg in 10 E 5 L1210 cells on day 0; format: functional, Mus musculus
[13] = tested on: L1210; experiment: (§2) Antitumor activity against L1210 leukemia in BDF1 male mice at the dose of 10 mg/kg; format: functional, Mus musculus
In short: (§3)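 BDF1 male mice were inoculated ip with 10^5 L1210 cells on day 0. Agents were given ip once daily on days 1-9, alone or with diallenylputrescine at 2.5 or 5.0 mg/kg. Mean survival time was reported ± SD (n=5). %T/C = treated survival/control survival × 100.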

[14] = tested on: L1210; experiment: (§4) Antitumor activity against L1210 leukemia in BDF1 male mice at the dose of 10 mg/kg when given with 5.0 mg/kg of diallenylputrescine; format: functional, Mus musculus; in short: as §3
[15] = tested on: L1210; experiment: (§5) Antitumor activity against L1210 leukemia in BDF1 male mice at the dose of 5 mg/kg; format: functional, Mus musculus; parameters: unit not given here; in short: as §3
[16] = tested on: L1210; experiment: (§6) Antitumor activity against L1210 leukemia in BDF1 male mice at the dose of 5 mg/kg when given with 5.0 mg/kg of diallenylputrescine; format: functional, Mus musculus; in short: as §3
[17] = tested on: L1210; experiment: as §2; format: functional, Mus musculus; remark: listed apart in the source
In short: (§7)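 L1210 leukemia, 10^5 cells inoculated ip into BDF1 male mice on day 0. Analogue given ip once daily on days 1-9; where stated, diallenylputrescine (PAO inhibitor) was co-given at 2.5 or 5.0 mg/kg. Mean survival time ± SD (n=5). %T/C = treated survival time/control survival time × 100.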

[18] = tested on: L1210; experiment: as §4; format: functional, Mus musculus; in short: as §7; remark: listed apart in the source
[19] = tested on: L1210; experiment: as §5; format: functional, Mus musculus; in short: as §7
[20] = tested on: L1210; experiment: as §6; format: functional, Mus musculus; in short: as §7; remark: listed apart in the source
[21] = tested on: L1210; experiment: Tested for the T/C (survival time treated /survival time control x 100) after intraperitoneal administration of 5 mg/kg in 10 E 5 L1210 cells on day 0; format: functional, Mus musculus
In short: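 Male BDF1 mice, in groups of six, were inoculated ip with 10^5 L1210 cells on day 0. Tetrahydrochloride salts were given at 5 mg/kg every 3 h (×4) on days 3-5. T/C = survival time treated/survival time control × 100.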

[22] = tested on: L1210; experiment: (§8) Antitumor activity against L1210 leukemia in BDF1 male mice at the dose of 5 mg/kg when given with 2.5 mg/kg of diallenylputrescine; format: functional, Mus musculus; in short: as §3
[23] = tested on: L1210; experiment: as §8; format: functional, Mus musculus; in short: as §7; remark: listed apart in the source
[24] = tested on: L1210; experiment: Modulation of the antitumor activity against L1210 Leukemia at 25 mg/kg along with 25 mg/kg putrescine days 1-7, 1 dose / day; format: functional, Mus musculus
[25] = tested on: L1210; experiment: Modulation of the antitumor activity against L1210 Leukemia at 25 mg/kg along with 25 mg/kg spermidine days 1-7, 1 dose / day; format: functional, Mus musculus
[26] = tested on: L1210; experiment: Modulation of the antitumor activity against L1210 Leukemia by 25 mg/kg ip days 1-7, 1 dose/day; format: functional, Mus musculus; details: route intraperitoneal
[27] = tested on: L1210; experiment: Effect of 25 mg/kg putrescine or spermidine coadministered with 25 mg/kg compound on the tumor cell concentration (L1210) of compound; format: functional, Mus musculus; in short: as §1
[28] = tested on: L1210; experiment: Effect of 25 mg/kg putrescine or spermidine coadministered with 25 mg/kg compound on the tumor cell concentration (L1210) of putrescine; format: functional, Mus musculus; in short: as §1
[29] = tested on: L1210; experiment: Effect of 25 mg/kg putrescine or spermidine coadministered with 25 mg/kg compound on the tumor cell concentration (L1210) of spermidine; format: functional, Mus musculus; in short: as §1
[30] = tested on: L1210; experiment: Effect of 25 mg/kg putrescine or spermidine coadministered with 25 mg/kg compound on the tumor cell concentration (L1210) of spermine; format: functional, Mus musculus; in short: as §1

Question: For CN(C)CCCNCCCCCCCCNCCCN(C)C, which T/C [1] is on record?
Answer: inactive

Question: Which T/C [1] does the source give for CNCCCNCCCNC here?
Answer: inactive

Question: Which results are given for NCCCCNCCCN.NCCCNCCCCCCCCNCCCN?
Answer: Effect [2]: 114 pM (10e6*cells)-1; Effect [3]: 51.7 pM (10e6*cells)-1; Effect [4]: 2174 pM (10e6*cells)-1; Effect [5]: 817 pM (10e6*cells)-1

Question: Which T/C [1] does the source give for NCCCNCCCOCCCNCCCN here?
Answer: inactive

Question: For CNCCCCCCCCNC, which T/C [1] is on record?
Answer: inactive

Question: With NCCCCN.NCCCNCCCCCCCCNCCCN as the compound, how does the Effect [6] read?
Answer: 520 pM (10e6*cells)-1

Question: And the Effect [7]?
Answer: 120 pM (10e6*cells)-1

Question: What about the Effect [8] of the same compound?
Answer: 1060 pM (10e6*cells)-1

Question: And the Effect [9]?
Answer: 799 pM (10e6*cells)-1

Question: With C=C=CCNCCCNCCCCCCCCNCCCNCC=C=C.Cl.Cl.Cl.Cl as the compound, how does the T50 [10] read?
Answer: 2 min

Question: And the T/C [1]?
Answer: inactive

Question: And the PAO activity [11]?
Answer: 4.1 pM/min

Question: Which T/C [1] does the source give for CN(CCCN)CCCN here?
Answer: inactive

Question: With NCCCCCCCCNCCCN as the compound, how does the T/C [1] read?
Answer: inactive

Question: Which T/C [1] does the source give for NCCCOCCCN here?
Answer: inactive

Question: With NCCCCCCCCN as the compound, how does the T/C [1] read?
Answer: inactive

Question: For NCCCCCCCN, which T/C [1] is on record?
Answer: inactive

Question: With NCCCNCCCN [NORSPERMIDINE] as the compound, how does the T/C [12] read?
Answer: 179%

Question: With C=C=CCNCCCCNCC=C=C as the compound, how does the T50 [10] read?
Answer: 1 min

Question: Which T/C [1] does the source give for CN(CCCN)CCCCCCCCN(C)CCCN here?
Answer: inactive

Question: Which results are given for CCNCCCNCCCCCCCCNCCCNCC.Cl.Cl.Cl.Cl?
Answer: Mean survival time [13]: 9; Mean survival time [14]: 23; Mean survival time [15]: 9.8; Mean survival time [16]: 11.4; T/C [17]: 112%; T/C [18]: 287%; T/C [19]: 122%; T/C [20]: 142%; T/C [21]: 135%

Question: Which T/C [1] does the source give for CCCNCCCNCCCCCCCCNCCCNCCC here?
Answer: inactive

Question: Which T/C [1] does the source give for c1ccc(CNCCCNCCCCCCCCNCCCNCc2ccccc2)cc1 here?
Answer: inactive

Question: With NCCCCSCCCN as the compound, how does the T/C [1] read?
Answer: inactive

Question: Which T/C [1] does the source give for CCCCNCCCNCCCCCCCCNCCCNCCCC here?
Answer: inactive

Question: With C=C=CCNCCCNCCCNCC=C=C as the compound, how does the T50 [10] read?
Answer: 4 min

Question: And the T/C [1]?
Answer: inactive

Question: And the PAO activity (pM min-1 mg-1) [11]?
Answer: 1

Question: For CCNCCCNCCCCCCCCNCCCN.Cl.Cl.Cl.Cl, which Mean survival time [13] is on record?
Answer: 9

Question: And the Mean survival time [14]?
Answer: 12.4

Question: What about the Mean survival time [15] of the same compound?
Answer: 7.6

Question: What about the Mean survival time [16] of the same compound?
Answer: 8.4

Question: What about the T/C [17] of the same compound?
Answer: 112%

Question: What about the T/C [18] of the same compound?
Answer: 155%

Question: What about the T/C [19] of the same compound?
Answer: 100%

Question: What about the T/C [20] of the same compound?
Answer: 105%

Question: What about the T/C [21] of the same compound?
Answer: 145%

Question: For CNCCCNCCCCCCCCNCCCNC.Cl.Cl.Cl.Cl, which Mean survival time [13] is on record?
Answer: 13.8

Question: And the Mean survival time [14]?
Answer: 25.4

Question: What about the Mean survival time [15] of the same compound?
Answer: 11.4

Question: What about the Mean survival time [16] of the same compound?
Answer: 12.6

Question: What about the T/C [17] of the same compound?
Answer: 172%

Question: And the T/C [18]?
Answer: 317%

Question: And the T/C [19]?
Answer: 142%

Question: What about the T/C [20] of the same compound?
Answer: 157%

Question: And the T/C [21]?
Answer: 206%

Question: Which Mean survival time [15] does the source give for CC(N)CCNCCCCCCCCNCCC(C)N.Cl.Cl.Cl.Cl (centres undefined) here?
Answer: 13.3

Question: What about the Mean survival time [22] of the same compound?
Answer: 25.6

Question: And the T/C [19]?
Answer: 195%

Question: What about the T/C [23] of the same compound?
Answer: 376%

Question: What about the T/C [21] of the same compound?
Answer: 206%

Question: For Cl.Cl.Cl.Cl.NCCCNCCCCCCCCNCCCN, which Mean survival time [24] is on record?
Answer: 15 days

Question: And the Mean survival time [25]?
Answer: 8.3 days

Question: And the Mean survival time [26]?
Answer: 16.2 days

Question: And the Effect [27]?
Answer: 580 pM (10e6*cells)-1

Question: What about the Effect [28] of the same compound?
Answer: 37.4 pM (10e6*cells)-1

Question: And the Effect [29]?
Answer: 1711 pM (10e6*cells)-1

Question: And the Effect [30]?
Answer: 1110 pM (10e6*cells)-1

Question: What about the T/C [21] of the same compound?
Answer: 350%

Question: With NCCCSCCCN as the compound, how does the T/C [1] read?
Answer: inactive

Question: With CN(C)CCCNCCCN(C)C as the compound, how does the T/C [1] read?
Answer: inactive

Question: With CC(CCN)NCCCCCCCCNC(C)CCN (centres undefined) as the compound, how does the T/C [1] read?
Answer: inactive

Question: Which T/C [1] does the source give for NCCCS(=O)(=O)CCCN here?
Answer: inactive
